From ChEMBL document CHEMBL1156659, “Cycloartane triterpenoids from Astragalus bicuspis” (J Nat Prod, 2008)
pIC50: −log10 of the molar value.

Key:
[1] = test system: NIH3T3; assay: Cytotoxicity against mouse 3T3 cells after 72 hrs by MTT assay; type: cell-based; conditions: for pIC50: Mus musculus, NIH3T3, 72 h, read-out: IC50; for IC50: nih3t3
Summary of the method: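 Mouse fibroblasts were kept in DMEM with 5% FBS, penicillin and streptomycin at 37 °C under 5% CO2, seeded at 3 × 10^4 cells/mL, and left overnight. Fresh medium holding a compound concentration series was added for 72 h. MTT (2 mg/mL) was added for 4 h, then DMSO, and formazan was read at 540 nm. The value is the concentration giving 50% growth inhibition.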

[2] = test system: Leishmania major; assay: Antileishmanial activity against Leishmania major DESTO promastigotes after 72 hrs; type: functional, organism-based
Summary of the method: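 Log-phase promastigotes grown at 22-25 °C in RPMI-1640 with 10% heat-inactivated FBS, seeded at 1 × 10^6 cells/mL. Compounds were taken from a 1 mg/mL stock (DMSO, then complete medium), serially diluted, and incubated 21-22 °C for 72 h. Viable parasites were counted microscopically in a Neubauer chamber, and IC50 was derived by curve fitting. Run in duplicate.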

| IC50 [2] | Compound | pIC50 [1] | IC50 [1] |
| --- | --- | --- | --- |
| 64.35 µmol | C[C@@H]1C[C@@]2(O[C@H]3C[C@@]4(C)[C@@H]5C[C@H](O)[C@H]6C(C)(C)[C@@H](O[C@@H]7OC[C@@H](O)[C@@H](O)[C@H]7O)CC[C@@]67C[C@@]57CC[C@]4(C)[C@@H]13)O[C@H](O)[C@]1(C)O[C@H]21 | < 4.00 |  |
| 4.32 µmol | N=C(N)c1ccc(OCCCCCOc2ccc(C(=N)N)cc2)cc1 [PENTAMIDINE] |  |  |
| 0.54 µmol | C[C@@H]1[C@H](O)[C@@H](C)/C=C/C=C/C=C/C=C/C=C/C=C/C=C/[C@H](O[C@@H]2O[C@H](C)[C@@H](O)[C@H](N)[C@@H]2O)C[C@@H]2O[C@](O)(C[C@@H](O)C[C@@H](O)[C@H](O)CC[C@@H](O)C[C@@H](O)CC(=O)O[C@H]1C)C[C@H](O)[C@H]2C(=O)O [AMPHOTERICIN B] |  |  |
|  | C[C@@H]1C[C@@H]([C@H](O)CC2CC(=O)NC(=O)C2)C(=O)[C@@H](C)C1 [CYCLOHEXIMIDE] |  | 0.912 µmol |
| 93.65 µmol | CO[C@H]1C[C@@H](C)[C@H]2[C@H](C[C@@]3(C)[C@@H]4C[C@H](O)[C@H]5C(C)(C)[C@@H](O[C@@H]6OC[C@@H](O)[C@@H](O)[C@H]6O)CC[C@@]56C[C@@]46CC[C@]23C)O1 | 4.28 |  |

| Compound | IC50 [2] | pIC50 [1] | IC50 [1] |
| --- | --- | --- | --- |
| CC(C)(O)[C@@H]1CC[C@](C)([C@@H]2[C@@H](O)C[C@@]3(C)[C@@H]4C[C@H](O)[C@H]5C(C)(C)[C@@H](O)CC[C@@]56C[C@@]46CC[C@]23C)O1 | 108 µM | < 4.00 |  |
| CC(C)(O)[C@@H]1CC[C@](C)([C@H]2[C@@H](O)C[C@@]3(C)[C@@H]4C[C@H](O)[C@H]5C(C)(C)[C@@H](O[C@@H]6OC[C@@H](O)[C@H](O)[C@H]6O)CC[C@@]56C[C@@]46CC[C@]23C)O1 | 56.51 µmol |  | 19.51 µmol |
